Calls of active or inactive are those of the source. The rule behind the calls is not given here.
Legend:
Rattus norvegicus [1] = assay: Natriuretic potency expressed as oral dose necessary to produce an excretion of 2 mequiv of Na+/kg in the rat urine during the 4 hr period after dosing; Inactive; format: functional, organism-based
How it was run: (§1)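 Rats were dosed orally in dose–response experiments. Urine volume, Na+, K+ and Cl- were measured. ED2 is the oral dose in mg/kg giving excretion of 2 mequiv Na+/kg in urine over the 4 h after dosing.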

Rattus norvegicus [2] = assay: Natriuretic potency expressed as oral dose necessary to produce an excretion of 2 mequiv of Na+/kg in the rat urine during the 4 hr period after dosing; format: functional; how it was run: as §1
Rattus norvegicus [3] = assay: Natriuretic potency expressed as oral dose necessary to produce an excretion of 2 mequiv of Na+/kg in the rat urine during the 4 h period after dosing; Inactive.; format: functional, organism-based; how it was run: as §1
[4] = Distribution coefficient in octanol-pH 7.0 phosphate buffer was measured at room temperature; format: physicochemical
[5] = pKa value was evaluated; format: physicochemical
How it was run: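 UV absorption spectra were recorded in a buffer series spanning the pH range from fully protonated to fully deprotonated phenolic OH. Absorbance vs pH curves were fit by nonlinear regression, solving for the extinction coefficients of both forms and the pKa. For the amine pKa the buffers were extended to pH 12.0.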

**Q.** Which ED2 (Rattus norvegicus [1]) does the source give for CCOC(=O)COc1ccc(COc2ccc(O)c(CN)c2)c(Cl)c1Cl here?
**A.** inactive

**Q.** For CCOC(=O)COc1ccc2c(-c3ccc(O)c(CN)c3)noc2c1Cl.Cl, which ED2 (Rattus norvegicus [2]) is on record?
**A.** 35 mg/kg

**Q.** With CCOC(=O)COc1ccc(C(=O)C(=O)c2ccc(O)c(CN)c2)c(Cl)c1Cl as the compound, how does the ED2 (Rattus norvegicus [1]) read?
**A.** inactive

**Q.** What does the source list for CCOC(=O)COc1ccc(S(=O)(=O)c2ccc(O)c(CN)c2)c(Cl)c1Cl?
**A.** ED2 (Rattus norvegicus [3]): inactive; logD [4]: 1.25; pKa [5]: 6.67

**Q.** Which logD [4] does the source give for CCOC(=O)COc1ccc(C(=O)c2ccc(O)c(CN)c2)cc1 here?
**A.** 0.3

**Q.** What about the pKa [5] of the same compound?
**A.** 7.34

**Q.** Which ED2 (Rattus norvegicus [1]) does the source give for CCOC(=O)COc1ccc(-c2ccc(O)c(CN)c2)c(Cl)c1Cl here?
**A.** inactive

**Q.** For CCOC(=O)COc1ccc(Cc2ccc(O)c(CN)c2)c(Cl)c1Cl.Cl, which logD [4] is on record?
**A.** 1.66

**Q.** And the ED2 (Rattus norvegicus [2])?
**A.** 7.5 mg/kg

**Q.** What about the pKa [5] of the same compound?
**A.** 8.73

**Q.** For CCOC(=O)COc1ccc(C(=O)c2ccc(O)c(CN)c2)c(Cl)c1Cl.Cl, which logD [4] is on record?
**A.** 1.41

**Q.** What about the ED2 (Rattus norvegicus [2]) of the same compound?
**A.** 2.5 mg/kg

**Q.** What about the pKa [5] of the same compound?
**A.** 6.38

**Q.** For CCOC(=O)COc1ccc(C(=O)Nc2ccc(O)c(CN)c2)c(Cl)c1Cl, which ED2 (Rattus norvegicus [1]) is on record?
**A.** inactive

**Q.** For CCOC(=O)COc1ccc(Sc2ccc(O)c(CN)c2)c(Cl)c1Cl.Cl, which ED2 (Rattus norvegicus [2]) is on record?
**A.** 1 mg/kg

**Q.** Which ED2 (Rattus norvegicus [2]) does the source give for COC(=O)COc1ccc([S+]([O-])c2ccc(O)c(CN)c2)c(Cl)c1Cl.Cl (stereo unspecified) here?
**A.** 16.3 mg/kg

**Q.** With CCOC(=O)COc1ccc(Oc2ccc(O)c(CN)c2)c(Cl)c1Cl.Cl as the compound, how does the logD [4] read?
**A.** 1.82

**Q.** What about the ED2 (Rattus norvegicus [2]) of the same compound?
**A.** 0.8 mg/kg

**Q.** And the pKa [5]?
**A.** 8.55
